Compound activity as filed in PubChem.
Rows were chosen to be rich in hits. Some 3.8% of all compounds tested hit in one or more screens of this group.
SIRT5 inh: inhibitors of human sirtuin-5 desuccinylase; Q9NXA8; Purified SirT5, succinyl-peptide AMC, trypsin-coupled fluorescence; inhibition, % at 15 µM; hit rate 1.1% among 330,000; in the data active = inhibition above about 15%; inconclusive = no clear call, values can overlap the other calls
Target sequence (Q9NXA8 whole entry, looked up): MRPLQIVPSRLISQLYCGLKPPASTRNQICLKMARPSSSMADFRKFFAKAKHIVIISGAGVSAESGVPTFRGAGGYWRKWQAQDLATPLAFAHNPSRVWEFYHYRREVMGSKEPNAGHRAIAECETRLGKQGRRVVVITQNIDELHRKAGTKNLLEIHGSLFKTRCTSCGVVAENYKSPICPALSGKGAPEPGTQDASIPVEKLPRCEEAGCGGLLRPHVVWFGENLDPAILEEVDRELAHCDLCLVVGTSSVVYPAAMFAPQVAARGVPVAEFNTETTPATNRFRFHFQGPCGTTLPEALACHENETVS
FGF22 binding: binders of recombinant human FGF22 by thermal shift; Q9HCT0; SYPRO orange fluorescence; percent of sucrose octasulfate shift, DMSO zero; activity (Tm shift, normalised), % at 9.99 µM; hit rate 1.5% among 340,000;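 active = mean Tm shift, scaled 0 neutral to 100 positive control, at about 1.3% or above, every replicate too, limit read from the data; inconclusive = no clear call, values can overlap the other calls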
Target sequence (Q9HCT0 whole entry, looked up): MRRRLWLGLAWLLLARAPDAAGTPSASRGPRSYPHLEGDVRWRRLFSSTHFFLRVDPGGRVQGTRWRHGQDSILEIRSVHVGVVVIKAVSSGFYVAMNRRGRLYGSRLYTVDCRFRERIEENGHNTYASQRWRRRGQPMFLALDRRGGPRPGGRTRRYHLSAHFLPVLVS
FN deposit inh: fibronectin deposition inhibition. AID 743247. AH1F fibroblasts, Alexa488-fibronectin deposition fluorescence, overnight. hit rate 0.086% among 350,000. inhibition, % at 12.6 µM;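 active = mean inhibition across replicates of 30% or more, regardless of how many single replicates reach that level; inconclusive = mean under 30% yet at least half of replicates reach 30%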
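Measured by – fluorescence 485/525 nm · System – AH1F fibroblast monolayer, labelled fibronectin deposition · Amount – 10000 cells per well · Buffer or medium – serum-reduced DMEM (2% serum) · Doses – single dose, pinned · Also added – fluorescent fibronectin at 24 nM final · Schedule – 1 h cell attachment, overnight exposure to compound and label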
XiGFP reactiv: X-chromosome reactivation activator; XiGFP mouse fibroblasts, % GFP-positive cells imaging, 3 d; cells co-treated with 5-aza-dC sensitizer; scaled so ellipticine positive control = 100%; activation, % at 7.58 µM; hit rate 0.055% among 360,000;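 active = mean normalized replicate activation at least 10% and every replicate at or above 10%; inconclusive = only one of the two criteria met; inactive = mean below 10% and not all replicates reach 10%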
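Assay system: SV40-immortalized XiGFP fibroblast cells, line 68-5-11; buffer or medium: DMEM plus 5-aza-dC sensitizer; compound: one concentration, pinned; timing: compounds 3 days, fix/stain 15 min at room temperature; benchmarks: positive control ellipticine, 6 µM final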
DENV2 CPE rescue: DENV2-induced cell death inhibition; DENV2-infected cells, cytopathic effect rescue, plate reader; CPE inhibition, % at 9.99 µM; hit rate 1.7% among 350,000; in the data active = CPE inhibition above about 20%, passing the limit was not always enough; inconclusive = no clear call, values can overlap the other calls; tested in BHK-21 cells
ARNT TACC3 PPI: disrupts binding between human ARNT and TACC3. Q9Y6A5. AlphaScreen His-ARNT PAS-B/GST-TACC3 binding, luminescence; TACC3 fragment carries E629A point mutation. inhibition, % at 9.99 µM. hit rate 0.66% among 390,000. AID 623870;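 active = mean inhibition of replicates at least 50% and at least half of replicates each reaching 50%; inconclusive = half or more replicates reach 50% but mean below 50%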
Numbers stand for hits; 0 = inactive; ? = inconclusive; - = not tested or not shown; + = active, no number; ! = a repeat was not active.

SMILES	SIRT5 inh	FGF22 binding	FN deposit inh	XiGFP reactiv	DENV2 CPE rescue	ARNT TACC3 PPI
Cc1ccccc1CC1(CO)CCCN(Cc2ccc(C#CC(C)(C)O)cc2)C1 (configuration not stated)	0	43	0	0	?	-
O=C(NC(=S)Nc1ccc(Cc2ccncc2)cc1)c1ccccc1Cl	-	-	0	0	-	0
C[C@H]1CN([C@@H](C)CO)C(=O)c2cc(-c3ccc(C#N)cc3)cnc2O[C@H]1CN(C)Cc1cncnc1	-	-	0	0	-	-
COc1cccc(S(=O)(=O)N[C@H]2CC[C@@H](CCN)O[C@@H]2CO)c1	0	0	0	0	0	0
CO[C@@H]1CN(C)C(=O)c2ccc(NC(=O)c3ccccc3)cc2OC[C@H](C)N(C(C)=O)C[C@H]1C	0	0	0	0	0	0
O=C(NCc1nc2ccccc2[nH]1)C1=C[C@H](c2ccc(C(F)(F)F)cc2)C[C@H](OCCCCO)O1	0	0	0	0	21	0
C[C@@H]1CN([C@H](C)CO)S(=O)(=O)c2ccc(C#CCN(C)C)cc2O[C@@H]1CN(C)Cc1ccc2c(c1)OCO2	0	0	0	0	0	-
Cc1cc(C)c(Nc2cc(S(=O)(=O)O)c(N)c3c2C(=O)c2ccccc2C3=O)c(C)c1	-	-	0	0	-	55
O=C(Nc1ccc(F)c(Cl)c1)c1ccccc1	-	0	0	0	0	0
COC(=O)C1=C(C)NC(=S)NC1/C=C/c1ccccc1 (configuration not stated)	-	0	0	0	-	0
C[C@H](CO)N1C[C@H](C)[C@H](CN(C)Cc2ccc(-c3ccccc3)cc2)Oc2c(NS(=O)(=O)c3cn(C)cn3)cccc2C1=O	0	0	-	0	0	0
COC(=O)Cc1cc(=O)[nH]c(Nc2nc3ccccc3o2)n1	-	-	-	-	-	0
C[C@@H]1CN([C@H](C)CO)C(=O)c2cc(NC(=O)Nc3ccc(C(F)(F)F)cc3)ccc2O[C@@H](C)CCCCO[C@H]1CN(C)S(C)(=O)=O	0	0	-	0	0	0
C[C@@H](NC(=O)C[C@@H]1CC[C@H]2[C@@H](COC[C@H](O)CN2Cc2cc(F)ccc2F)O1)c1ccccc1	0	0	0	0	0	0
C[C@@H]1CN([C@@H](C)CO)S(=O)(=O)c2ccc(-c3cncnc3)cc2O[C@@H]1CN(C)C(=O)CC1CC1	0	0	0	0	0	0
COc1ccc(CCNC(=O)c2c(C)nn(CC(C)C)c2Cl)cc1OC	0	0	0	0	95	0
O=c1sc2ccccc2c(=O)n1Cc1ccccc1F	0	43.2	0	0	0	0
CO[C@H]1CN(C)C(=O)c2ccc(NC(C)=O)cc2OC[C@@H](C)N(C(=O)c2ccccc2)C[C@@H]1C	0	0	0	0	0	0
Cc1ccc(-c2csc(NCCn3c(-c4ccncc4)nc4cc(C(F)(F)F)ccc43)n2)cc1	17	0	0	0	0	0
CO/N=C/C(C#N)=C/c1cc(C(=O)c2ccccc2)cn1C	0	0	0	0	46	0
O=C1C(=C(I)I)c2ccccc2-c2ccccc21	0	0	55.5	0	0	-
O=C(NCC(c1ccco1)N1CCc2ccccc21)c1c(F)cccc1F (configuration not stated)	0	0	0	0	63.5	0
CN(C)C(/C=C/Nc1ccc(Br)cc1)=C(C#N)C#N	0	43.0	0	0	0	0
O=C(CSc1n[nH]c(-c2ccncc2)n1)Nc1ccccc1	0	0	0	0	0	-
Cc1cc(C)c(NS(=O)(=O)c2ccccc2)c(C)n1	-	43.3	0	0	0	-
SMILES	SIRT5 inh	FGF22 binding	FN deposit inh	XiGFP reactiv	DENV2 CPE rescue	ARNT TACC3 PPI
COC(=O)Cn1c2ccccc2c(=O)n1C(C)C	-	0	0	0	20.5	-
CC(C)Cc1nnc(NC(=O)CCC(=O)N2CCN(c3ccc([N+](=O)[O-])cc3)CC2)s1	0	0	0	0	0	0
COc1ccc(S(=O)(=O)Nc2ccc3c(c2)C(=O)N([C@H](C)CO)C[C@@H](C)[C@@H](CN(C)Cc2ccc4c(c2)OCO4)OCCCC[C@H](C)O3)cc1	0	0	0	0	0	0
CCN=C1SC(C(=O)Nc2cc(Cl)cc(Cl)c2)CC(=O)N1CC (configuration not stated)	0	0	0	0	0	+
O=C(NC1CCCC1)[C@H]1[C@H](CO)[C@H]2Cn3c(cccc3=O)[C@@H]1N2CC1CCCC1	0	0	-	0	0	0
C[C@@H]1CN([C@@H](C)CO)C(=O)c2cc(NS(=O)(=O)c3ccc(F)cc3)ccc2O[C@@H](C)CCCCO[C@@H]1CN(C)C(=O)CCCN(C)C	0	0	0	0	83	0
C[C@@H]1CN([C@H](C)CO)C(=O)c2cc(NS(=O)(=O)c3ccc(Cl)cc3)ccc2O[C@@H](C)CCCCO[C@@H]1CN(C)C(=O)CCCN(C)C	0	0	0	0	22.4	0
C[C@H](CO)N1C[C@H](C)[C@@H](CN(C)CC2CCCCC2)Oc2ccc(NC(=O)Cc3ccccc3)cc2C1=O	0	0	0	0	0	0
CC(=O)c1ccc(NC(=O)CSc2nnc(Cn3cnc4ccccc43)o2)cc1	0	43	0	0	0	0
CC(C(=O)Nc1ccccc1-c1ccccc1)N1CCN(C(=O)c2ccccc2)CC1 (configuration not stated)	0	0	0	0	0	0
Cc1sc(NC(=O)CCCC(=O)O)c(C(N)=O)c1-c1ccccc1	0	43	-	0	0	0
CN1CCN(C(=O)c2ccc(F)c(F)c2)CC1	0	0	0	0	0	0
O=C(O)c1cc(-c2ccco2)nn1-c1ccc(Cl)cc1	0	0	0	0	0	0
COc1ccc(C(=O)Oc2cccc3cccnc23)cc1[N+](=O)[O-]	0	0	0	0	0	55.9
C[C@@H]1CCCCO[C@H](CN(C)Cc2ccc(C(=O)O)cc2)[C@@H](C)CN([C@@H](C)CO)C(=O)c2cc(NC(=O)Nc3cccc4ccccc34)ccc2O1	0	0	-	0	0	0
CO[C@H]1CN(C)C(=O)c2ccc(NC(=O)Nc3cc(F)ccc3F)cc2OC[C@@H](C)N(C(=O)c2ccccn2)C[C@H]1C	-	0	0	0	37.7	0
CCN1CCN(C(=O)C2CC(=O)N(c3ccc(Cl)cc3)C2)CC1 (configuration not stated)	0	0	0	0	61.1	0
